From ChEMBL document CHEMBL2346608, “New annelated thieno[2,3-e][1,2,3]triazolo[1,5-a]pyrimidines, with potent anticancer activity, designed through VLAK protocol” (2013)

Key:
Type in all cases: functional
[1] = tested on: SK-OV-3; test: Antiproliferative activity against human SKOV3 cells after 48 hrs by sulforhodamine B assay; conditions: SK-OV-3, 48 h
Summary of the method: (§1)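 Cells grown in RPMI 1640 with 5% FBS and 2 mM L-glutamine, plated at 5000–40,000 cells/well and preincubated 24 h at 37 °C, 5% CO2. Five drug concentrations (10-fold or ½-log dilutions from DMSO stocks) applied for 48 h. TCA-fixed (final 10% adherent, 16% suspension), SRB-stained, A515 read. Growth versus time-zero and control wells gave GI50, TGI, LC50.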

[2] = tested on: DU-145; test: Antiproliferative activity against human DU145 cells after 48 hrs by sulforhodamine B assay; conditions: DU-145, 48 h; summary of the method: as §1
[3] = tested on: OVCAR-5; test: Antiproliferative activity against human OVCAR5 cells after 48 hrs by sulforhodamine B assay; conditions: OVCAR-5, 48 h; summary of the method: as §1
[4] = tested on: OVCAR-3; test: Antiproliferative activity against human OVCAR3 cells after 48 hrs by sulforhodamine B assay; conditions: OVCAR-3, 48 h; summary of the method: as §1
[5] = tested on: NCI/ADR-RES; test: Antiproliferative activity against human NCI/ADR-RES cells after 48 hrs by sulforhodamine B assay; summary of the method: as §1
[6] = tested on: NCI-H322M; test: Antiproliferative activity against human NCI-H322M cells after 48 hrs by sulforhodamine B assay; summary of the method: as §1
[7] = Antiproliferative activity against human EKVX cells after 48 hrs by sulforhodamine B assay; summary of the method: as §1
[8] = tested on: UACC-62; test: Antiproliferative activity against human UACC62 cells after 48 hrs by sulforhodamine B assay; conditions: UACC-62, 48 h
Summary of the method: (§2)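 Cells in RPMI 1640 with 5% FBS and 2 mM L-glutamine were seeded at 5000–40,000/well according to doubling time and preincubated 24 h at 37 °C in 5% CO2. Time-zero plates were TCA-fixed when drug was added. Five 10-fold or ½-log dilutions from DMSO stocks were added for 48 h. After SRB staining, A515 was read and GI50 derived from [(Ti−Tz)/(C−Tz)]×100 = 50.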

[9] = tested on: MDA-MB-435; test: Antiproliferative activity against human MDA-MB-435 cells after 48 hrs by sulforhodamine B assay; conditions: MDA-MB-435, 48 h; summary of the method: as §1
[10] = tested on: LOX IMVI; test: Antiproliferative activity against human LOXIMVI cells after 48 hrs by sulforhodamine B assay; summary of the method: as §1
[11] = tested on: K562; test: Antiproliferative activity against human K562 cells after 48 hrs by sulforhodamine B assay; conditions: K562, 48 h; summary of the method: as §1
[12] = tested on: MOLT-4; test: Antiproliferative activity against human MOLT4 cells after 48 hrs by sulforhodamine B assay; conditions: MOLT-4, 48 h; summary of the method: as §1
[13] = tested on: HL-60; test: Antiproliferative activity against human HL60 (TB) cells after 48 hrs by sulforhodamine B assay; conditions: HL-60, 48 h
Summary of the method: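 NCI 60-cell panel protocol: cells in RPMI 1640 with 5% FBS and 2 mM L-glutamine, plated 24 h at 37 °C/5% CO2 before dosing. Compounds dissolved in DMSO and tested at five concentrations (10-fold or ½ log serial dilutions) for 48 h. Suspension cells fixed with 80% TCA (final 16%), SRB stained, absorbance at 515 nm. GI50 derived from time-zero-corrected growth.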

[14] = tested on: SW-620; test: Antiproliferative activity against human SW620 cells after 48 hrs by sulforhodamine B assay; conditions: SW-620, 48 h; summary of the method: as §2
[15] = tested on: HCT-116; test: Antiproliferative activity against human HCT116 cells after 48 hrs by sulforhodamine B assay; conditions: HCT-116, 48 h; summary of the method: as §1
[16] = tested on: U-251; test: Antiproliferative activity against human U251 cells after 48 hrs by sulforhodamine B assay; conditions: U-251, 48 h; summary of the method: as §2
[17] = tested on: COLO 205; test: Antiproliferative activity against human COLO205 cells after 48 hrs by sulforhodamine B assay; conditions: COLO 205, 48 h; summary of the method: as §1
[18] = tested on: SF-539; test: Antiproliferative activity against human SF539 cells after 48 hrs by sulforhodamine B assay; conditions: SF-539, 48 h; summary of the method: as §1
[19] = tested on: SNB-19; test: Antiproliferative activity against human SNB19 cells after 48 hrs by sulforhodamine B assay; conditions: SNB-19, 48 h; summary of the method: as §1
[20] = tested on: SF-295; test: Antiproliferative activity against human SF295 cells after 48 hrs by sulforhodamine B assay; conditions: SF-295, 48 h; summary of the method: as §1
[21] = tested on: MDA-MB-468; test: Antiproliferative activity against human MDA-MB-468 cells after 48 hrs by sulforhodamine B assay; conditions: MDA-MB-468, 48 h; summary of the method: as §1
[22] = tested on: T47D; test: Antiproliferative activity against human T47D cells after 48 hrs by sulforhodamine B assay; summary of the method: as §2
[23] = tested on: MDA-MB-231; test: Antiproliferative activity against human MDA-MB-231 cells after 48 hrs by sulforhodamine B assay; conditions: MDA-MB-231, 48 h; summary of the method: as §1
[24] = tested on: SN12C; test: Antiproliferative activity against human SN12C cells after 48 hrs by sulforhodamine B assay; summary of the method: as §1
[25] = tested on: ACHN; test: Antiproliferative activity against human ACHN cells after 48 hrs by sulforhodamine B assay; summary of the method: as §1
[26] = tested on: A498; test: Antiproliferative activity against human A498 cells after 48 hrs by sulforhodamine B assay; conditions: A498, 48 h; summary of the method: as §1
[27] = tested on: PC-3; test: Antiproliferative activity against human PC3 cells after 48 hrs by sulforhodamine B assay; conditions: PC-3, 48 h; summary of the method: as §1
[28] = read-out: pLC50 (the source's name) (converted)

Compound: O=C(CCCn1c(=O)c2sc3ncccc3c2n2nnc(-c3ccccc3)c12)NCCc1c[nH]cn1
- GI50 [1]: 14.5 µM
- LC50 [1]: 53.7 µM
- TGI ([1]; read-out: pTGI (converted)): 27.5 µM
- GI50 [2]: 2.75 µM
- LC50 [2]: 61.7 µM
- TGI ([2]; read-out: pTGI (converted)): 19.5 µM
- GI50 [3]: 11.5 µM
- LC50 [3]: 93.3 µM
- TGI ([3]; read-out: pTGI (converted)): 32.4 µM
- GI50 [4]: 11 µM
- LC50 [4]: 50.1 µM
- TGI ([4]; read-out: pTGI (converted)): 23.4 µM
- GI50 [5]: 33.9 µM
- LC50 [5]: > 100 µM
- TGI ([5]; read-out: pTGI (converted)): > 100 µM
- GI50 [6]: 14.8 µM
- LC50 [6]: 89.1 µM
- TGI ([6]; read-out: pTGI (converted)): 36.3 µM
- GI50 [7]: 15.1 µM
- LC50 [7]: > 100 µM
- TGI ([7]; read-out: pTGI (converted)): 44.7 µM
- GI50 [8]: 15.8 µM
- LC50 (concentration killing 50% of cells) [8]: 57.5 µM
- TGI ([8]; read-out: pTGI (converted)): 30.2 µM
- GI50 [9]: 0.49 µM
- LC50 [9]: > 100 µM
- TGI ([9]; read-out: pTGI (converted)): 20.4 µM
- GI50 [10]: 12.3 µM
- CC50 [10, 28]: 57.5 µM
- TGI ([10]; read-out: pTGI (converted)): 26.3 µM
- GI50 [11]: 0.309 µM
- LC50 (concentration killing 50% of cells) [11]: > 100 µM
- TGI ([11]; read-out: pTGI (converted)): 15.5 µM
- GI50 [12]: 2.24 µM
- LC50 [12]: > 100 µM
- TGI ([12]; read-out: pTGI (converted)): 24 µM
- GI50 [13]: 1.41 µM
- CC50 [13, 28]: 50.1 µM
- TGI ([13]; read-out: pTGI (converted)): 4.79 µM
- GI50 [14]: 0.331 µM
- LC50 [14]: 61.7 µM
- TGI ([14]; read-out: pTGI (converted)): 14.5 µM
- GI50 [15]: 0.38 µM
- LC50 [15]: 38.9 µM
- TGI ([15]; read-out: pTGI (converted)): 10 µM
- GI50 [16]: 1.29 µM
- LC50 [16]: 45.7 µM
- TGI ([16]; read-out: pTGI (converted)): 14.8 µM
- GI50 [17]: 6.31 µM
- LC50 [17]: 58.9 µM
- TGI ([17]; read-out: pTGI (converted)): 23.4 µM
- GI50 [18]: 0.316 µM
- LC50 [18]: 53.7 µM
- TGI ([18]; read-out: pTGI (converted)): 14.8 µM
- GI50 [19]: 10.7 µM
- LC50 [19]: > 100 µM
- TGI ([19]; read-out: pTGI (converted)): 33.9 µM
- GI50 [20]: 1.74 µM
- LC50 [20]: 53.7 µM
- TGI ([20]; read-out: pTGI (converted)): 16.2 µM
- GI50 [21]: 8.13 µM
- LC50 [21]: 79.4 µM
- TGI ([21]; read-out: pTGI (converted)): 27.5 µM
- GI50 [22]: 1.86 µM
- LC50 [22]: 64.6 µM
- TGI ([22]; read-out: pTGI (converted)): 21.4 µM
- GI50 [23]: 17.8 µM
- LC50 [23]: 67.6 µM
- TGI ([23]; read-out: pTGI (converted)): 34.7 µM
- GI50 [24]: 0.331 µM
- LC50 [24]: 41.7 µM
- TGI ([24]; read-out: pTGI (converted)): 13.5 µM
- GI50 [25]: 15.5 µM
- LC50 (50% lethal concentration) [25]: 63.1 µM
- TGI ([25]; read-out: pTGI (converted)): 30.9 µM
- GI50 [26]: 6.76 µM
- LC50 [26]: 53.7 µM
- TGI ([26]; read-out: pTGI (converted)): 22.4 µM
- GI50 [27]: 11 µM
- LC50 [27]: > 100 µM
- TGI ([27]; read-out: pTGI (converted)): > 100 µM
